One data set deals with HUVEC. In words: Cytotoxicity against HUVEC. The format is cell-based. The note with it: human.
Data set [1] in a line: Toxicity in rat aortic endothelium assessed as microvessel sprouts at 10 and 50 uM after 6 or 7 days. The format is tissue-based, Sprague-Dawley, Aorta. As to conditions: ex_vivo, 168 h. In outline: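 Aortic ring viability check: on day 6 or 7, compound or medium was withdrawn and complete medium with VEGF (typically 10 ng/mL) was added for up to 7 more days. New microvessel sprouting was taken as a sign of viable tissue.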

The test system of data set [2] is Plasma. In words: Anticoagulant activity in human plasma assessed as activated partial thromboplastin time. The format is functional. The method, boiled down:
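Pooled normal human plasma spiked with compound in PBS at 0.1 mg/mL (methods give a 0–100 μg/mL range); APTT elevation measured. Normal range 26–36 s. Values are means of two determinations.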

Data set [3] deals with Fibroblast growth factor 1 (Homo sapiens, UniProt P05230). In words: Binding affinity to FGF1 by surface plasmon-based solution affinity assay. In outline:
(§1)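 Surface plasmon resonance solution affinity assay on heparin-coated CM4 chips. Buffer: HBS-EP (10 mM HEPES pH 7.4, 150 mM NaCl, 3.0 mM EDTA, 0.005% polysorbate 20). Kd is the mean of at least duplicate measurements ± SD.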
In general terms: SPR reads the build-up and loss of mass on a sensor chip optically.

The next data set has as its target T1, Heparanase (Homo sapiens, UniProt Q9Y251).
T1 sequence (Q9Y251 whole entry): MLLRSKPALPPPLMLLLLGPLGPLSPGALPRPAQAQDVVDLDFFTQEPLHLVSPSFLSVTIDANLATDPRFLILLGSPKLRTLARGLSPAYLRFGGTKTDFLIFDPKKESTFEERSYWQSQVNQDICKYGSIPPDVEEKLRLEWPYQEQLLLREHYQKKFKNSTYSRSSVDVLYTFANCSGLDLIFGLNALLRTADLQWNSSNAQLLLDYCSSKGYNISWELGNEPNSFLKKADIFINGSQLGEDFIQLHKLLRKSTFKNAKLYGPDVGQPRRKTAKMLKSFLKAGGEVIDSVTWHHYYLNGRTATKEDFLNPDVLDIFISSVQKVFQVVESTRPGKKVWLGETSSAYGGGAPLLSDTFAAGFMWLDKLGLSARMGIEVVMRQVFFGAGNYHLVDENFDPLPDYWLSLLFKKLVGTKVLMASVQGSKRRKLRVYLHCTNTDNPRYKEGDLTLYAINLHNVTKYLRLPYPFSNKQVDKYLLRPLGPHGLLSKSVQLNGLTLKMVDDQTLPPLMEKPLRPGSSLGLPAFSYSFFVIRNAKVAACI
In words: Inhibition of human recombinant heparanase. In outline: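 Recombinant human heparanase assayed by ultrafiltration with 3H-labelled heparan sulfate as substrate (Km = 1.64 μM). Ki values with standard error were derived from inhibition response curves.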

Data set [4] deals with T2, Vascular endothelial growth factor A, long form (Homo sapiens, UniProt P15692).
T2 sequence (P15692 whole entry): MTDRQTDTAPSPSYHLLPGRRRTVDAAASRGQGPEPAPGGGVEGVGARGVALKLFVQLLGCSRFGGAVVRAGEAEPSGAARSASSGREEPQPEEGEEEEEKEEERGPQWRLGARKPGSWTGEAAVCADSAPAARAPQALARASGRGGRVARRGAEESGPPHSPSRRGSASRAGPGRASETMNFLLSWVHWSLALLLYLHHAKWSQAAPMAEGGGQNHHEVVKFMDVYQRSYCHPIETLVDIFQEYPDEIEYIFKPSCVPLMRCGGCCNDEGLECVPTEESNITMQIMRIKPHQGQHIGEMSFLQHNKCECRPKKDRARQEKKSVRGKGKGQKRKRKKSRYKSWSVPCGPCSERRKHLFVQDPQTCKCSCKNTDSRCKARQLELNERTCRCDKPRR
In words: Binding affinity to VEGF by surface plasmon-based solution affinity assay. The method, boiled down: as §1

Data set [5] deals with Fibroblast growth factor 2 (Homo sapiens, UniProt P09038). In words: Binding affinity to FGF2 by surface plasmon-based solution affinity assay. In outline: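 Surface plasmon resonance solution affinity assay on heparin-coated CM4 chips. FGF-2 binding run in HBS-EP containing 300 mM NaCl. Kd is the mean of at least duplicate measurements ± SD.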
For data set [6], the system named is Plasma. In words: Anticoagulant activity in human plasma by heptest. The format is functional. In outline: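 Heptest clot assay. Plasma (centrifuged 1800g, 10 min, used within 30 min) incubated with compound 2 min at 37 °C. Factor Xa added, 2 min at 37 °C, then clotting started with Recalmix; read on a ball coagulometer. Normal range 13–20 s; means of two determinations.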

The test system of a further data set is Aorta. In words: Inhibition of angiogenesis in Sprague-Dawley rat aortic endothelium at 10 uM. The format is functional, tissue-based. The method, boiled down:
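Sprague-Dawley rats (2–4 months old): bisected 1 mm thoracic aortic rings embedded in Matrigel in EBM-2 with 2% FCS, no heparin. Compound added in triplicate, medium replenished every 48 h. Microvessel sprouting scored semiquantitatively by two assessors up to day 8. One-way ANOVA with Dunnett's test.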

Calls of active or inactive are those of the source. The calls are words filed in the database; no cut-off is given here. Where only a bound is given, the exact number is not on record here.

Fibroblast growth factor 2, sequence (P09038 143-288 limits assumed): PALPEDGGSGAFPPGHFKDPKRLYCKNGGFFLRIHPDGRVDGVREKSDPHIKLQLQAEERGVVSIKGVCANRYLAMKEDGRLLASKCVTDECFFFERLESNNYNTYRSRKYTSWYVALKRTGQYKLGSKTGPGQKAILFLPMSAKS
Fibroblast growth factor 1, sequence (P05230 whole entry): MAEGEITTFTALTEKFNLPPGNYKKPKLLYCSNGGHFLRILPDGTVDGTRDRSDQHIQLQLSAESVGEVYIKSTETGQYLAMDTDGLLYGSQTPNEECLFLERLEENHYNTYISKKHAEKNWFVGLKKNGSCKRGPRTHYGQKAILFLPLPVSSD

A word on the LC50: it is the concentration that kills 50% of the test population. Compound MUPARFOSTAT SODIUM yielded an LC50 in the data set with HUVEC of over 100 µM. In addition, the Activity entry in data set [1] is “Toxic”.

In general, Kd refers to the constant that tells how readily two partners part at equilibrium. By Ki is commonly meant a measure of affinity in units of concentration, obtained from inhibition or displacement. `O=S(=O)([O-])OC[C@H]1O[C@H](OCCCCCCCCn2cc(-c3ccccc3)nn2)[C@@H](O[C@H]2O[C@H](COS(=O)(=O)[O-])[C@@H](OS(=O)(=O)[O-])[C@H](O[C@H]3O[C@H](COS(=O)(=O)[O-])[C@@H](OS(=O)(=O)[O-])[C@H](O[C@H]4O[C@H](COS(=O)(=O)[O-])[C@@H](OS(=O)(=O)[O-])[C@H](OS(=O)(=O)[O-])[C@@H]4OS(=O)(=O)[O-])[C@@H]3OS(=O)(=O)[O-])[C@@H]2OS(=O)(=O)[O-])[C@@H](OS(=O)(=O)[O-])[C@@H]1OS(=O)(=O)[O-].[Na+].[Na+].[Na+].[Na+].[Na+].[Na+].[Na+].[Na+].[Na+].[Na+].[Na+].[Na+].[Na+]`: the Time with Plasma [2] is recorded as 53 s. Moreover, the Kd in data set [3] worked out at 0.00028 µM; in data set [4], 0.0104 µM; in data set [5], 0.14 µM. Besides, at Heparanase, the inhibition constant (Ki) turned out to be 0.31 µM. Besides, the figures for the Activity (with Plasma [6]; in data set [1]) were 24.4 s and “Toxic”, respectively. Also, in the data set on HUVEC, the LC50 was over 100 µM.

As for `CCCCc1ccc(CO[C@H]2O[C@H](COS(=O)(=O)[O-])[C@@H](OS(=O)(=O)[O-])[C@H](OS(=O)(=O)[O-])[C@@H]2O[C@H]2O[C@H](COS(=O)(=O)[O-])[C@@H](OS(=O)(=O)[O-])[C@H](O[C@H]3O[C@H](COS(=O)(=O)[O-])[C@@H](OS(=O)(=O)[O-])[C@H](O[C@H]4O[C@H](COS(=O)(=O)[O-])[C@@H](OS(=O)(=O)[O-])[C@H](OS(=O)(=O)[O-])[C@@H]4OS(=O)(=O)[O-])[C@@H]3OS(=O)(=O)[O-])[C@@H]2OS(=O)(=O)[O-])cc1.[Na+].[Na+].[Na+].[Na+].[Na+].[Na+].[Na+].[Na+].[Na+].[Na+].[Na+].[Na+].[Na+]`, the Time in the data set on Plasma [2] is reported as 73.1 s. Besides, the Kd in data set [3] came to 0.00021 µM; in [4], 0.012 µM; in data set [5], 0.16 µM. On Heparanase, the Ki was found to be 0.31 µM. This compound also displayed an Activity with Plasma [6] of 49.8 s. The same compound returned an LC50 with HUVEC of over 100 µM.

Consider `O=S(=O)([O-])OC[C@H]1O[C@H](OCc2ccccc2)[C@@H](O[C@H]2O[C@H](COS(=O)(=O)[O-])[C@@H](OS(=O)(=O)[O-])[C@H](O[C@H]3O[C@H](COS(=O)(=O)[O-])[C@@H](OS(=O)(=O)[O-])[C@H](O[C@H]4O[C@H](COS(=O)(=O)[O-])[C@@H](OS(=O)(=O)[O-])[C@H](O[C@H]5O[C@H](COS(=O)(=O)[O-])[C@@H](OS(=O)(=O)[O-])[C@H](OS(=O)(=O)[O-])[C@@H]5OS(=O)(=O)[O-])[C@@H]4OS(=O)(=O)[O-])[C@@H]3OS(=O)(=O)[O-])[C@@H]2OS(=O)(=O)[O-])[C@@H](OS(=O)(=O)[O-])[C@@H]1OS(=O)(=O)[O-].[Na+].[Na+].[Na+].[Na+].[Na+].[Na+].[Na+].[Na+].[Na+].[Na+].[Na+].[Na+].[Na+].[Na+].[Na+].[Na+]`, for which the Time in the data set on Plasma [2] was over 500 s. The outcome in the data set on Aorta was Active. Further, the Kd in data set [3] came to 0.00016 µM; in data set [4], 0.0018 µM; in data set [5], 0.095 µM. Also, the Ki on Heparanase stood at 0.37 µM. Moreover, the Activity in the data set with Plasma [6] was over 500 s; in [1], “Toxic”. In the data set with HUVEC, the LC50 was over 100 µM.

As to `CCCCCCCCCCCCO[C@H]1O[C@H](COS(=O)(=O)[O-])[C@@H](OS(=O)(=O)[O-])[C@H](OS(=O)(=O)[O-])[C@@H]1O[C@H]1O[C@H](COS(=O)(=O)[O-])[C@@H](OS(=O)(=O)[O-])[C@H](O[C@H]2O[C@H](COS(=O)(=O)[O-])[C@@H](OS(=O)(=O)[O-])[C@H](O[C@H]3O[C@H](COS(=O)(=O)[O-])[C@@H](OS(=O)(=O)[O-])[C@H](O[C@H]4O[C@H](COS(=O)(=O)[O-])[C@@H](OS(=O)(=O)[O-])[C@H](OS(=O)(=O)[O-])[C@@H]4OS(=O)(=O)[O-])[C@@H]3OS(=O)(=O)[O-])[C@@H]2OS(=O)(=O)[O-])[C@@H]1OS(=O)(=O)[O-].[Na+].[Na+].[Na+].[Na+].[Na+].[Na+].[Na+].[Na+].[Na+].[Na+].[Na+].[Na+].[Na+].[Na+].[Na+].[Na+]`, the Time with Plasma [2] worked out at 125.9 s. For the same compound, the Kd in [3] was determined as 0.006 µM; in data set [4], 0.012 µM; in data set [5] it was 0.48 µM. Besides, on Heparanase, the Ki came out at 0.28 µM. The compound also returned an Activity with Plasma [6] of 64.2 s. Further, the LC50 with HUVEC is over 100 µM.

For the compound `O=S(=O)([O-])OC[C@H]1O[C@H](OCCCCCCCCn2cc(-c3ccccc3)nn2)[C@@H](O[C@H]2O[C@H](COS(=O)(=O)[O-])[C@@H](OS(=O)(=O)[O-])[C@H](O[C@H]3O[C@H](COS(=O)(=O)[O-])[C@@H](OS(=O)(=O)[O-])[C@H](O[C@H]4O[C@H](COS(=O)(=O)[O-])[C@@H](OS(=O)(=O)[O-])[C@H](O[C@H]5O[C@H](COS(=O)(=O)[O-])[C@@H](OS(=O)(=O)[O-])[C@H](OS(=O)(=O)[O-])[C@@H]5OS(=O)(=O)[O-])[C@@H]4OS(=O)(=O)[O-])[C@@H]3OS(=O)(=O)[O-])[C@@H]2OS(=O)(=O)[O-])[C@@H](OS(=O)(=O)[O-])[C@@H]1OS(=O)(=O)[O-].[Na+].[Na+].[Na+].[Na+].[Na+].[Na+].[Na+].[Na+].[Na+].[Na+].[Na+].[Na+].[Na+].[Na+].[Na+].[Na+]`, the Time in the data set with Plasma [2] came to 96.9 s. Further, the Kd in data set [3] is 0.00016 µM; in [4], 0.00062 µM; in data set [5], 0.043 µM. The Ki at Heparanase was 0.42 µM. The Activity in the data set with Plasma [6] is 38.4 s. The same compound yielded an LC50 in the data set on HUVEC of over 100 µM.

Regarding `O=S(=O)([O-])OC[C@H]1O[C@H](OCCCCCCCCn2cc(-c3cccc4ccccc34)nn2)[C@@H](O[C@H]2O[C@H](COS(=O)(=O)[O-])[C@@H](OS(=O)(=O)[O-])[C@H](O[C@H]3O[C@H](COS(=O)(=O)[O-])[C@@H](OS(=O)(=O)[O-])[C@H](O[C@H]4O[C@H](COS(=O)(=O)[O-])[C@@H](OS(=O)(=O)[O-])[C@H](OS(=O)(=O)[O-])[C@@H]4OS(=O)(=O)[O-])[C@@H]3OS(=O)(=O)[O-])[C@@H]2OS(=O)(=O)[O-])[C@@H](OS(=O)(=O)[O-])[C@@H]1OS(=O)(=O)[O-].[Na+].[Na+].[Na+].[Na+].[Na+].[Na+].[Na+].[Na+].[Na+].[Na+].[Na+].[Na+].[Na+]`, the Time in the data set with Plasma [2] turned out to be 59.5 s. For the same compound, the Kd in data set [3] came to 0.00019 µM; in [4], 0.0071 µM; in [5], 0.11 µM. In addition, on Heparanase, the Ki stood at 0.27 µM. Also, the Activity with Plasma [6] was 28.8 s. In the data set on HUVEC, this compound had an LC50 of over 100 µM.

These data come from ChEMBL document CHEMBL1157543, “Synthesis and biological evaluation of polysulfated oligosaccharide glycosides as inhibitors of angiogenesis and tumor growth” (J Med Chem, 2010).
